Tests used:
[1] = Ratio of FDUR AUC (infinity) in Sprague-Dawley rat liver to FDUR AUC (infinity) in Sprague-Dawley rat plasma at 52.17 mg/kg administered through oral gavage; type: ADME, organism-based; settings: other tissue
Mus musculus [2] = assay: Toxicity in KM mouse assessed as damage to heart at 2 to 3 g/kg, administered through oral gavage after 15 days; settings: in vivo, 360 h
H22 [3] = assay: Antitumor activity against mouse H22 cells implanted in KM mouse assessed as tumor growth inhibition at 130 mg/kg administered daily through oral gavage after 8 days; type: functional; settings: 192 h
Summary of the method: (§1)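 Syngeneic H22 hepatoma: 2 × 10⁶ cells injected s.c. in the axilla (0.9% saline) of female KM mice, n = 10 per group. From day 2, daily oral gavage for 8 days. Test agent given in 35% PEG400; sorafenib suspended in 0.5% CMC-Na. Tumor weight taken on day 8; inhibition rate calculated versus the vehicle group.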

[4] = Half life in dog plasma by HPLC-MS/MS analysis; type: ADME, cell-free, Canis lupus familiaris
Summary of the method: (§2)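 Compound at 1 μg/mL final in dog or human plasma, 37 °C. Sampled at 0–24 h and quenched with ice-cold MeOH containing internal standard. Parent measured by LC-MS/MS in ESI negative mode; t1/2 calculated from percent remaining versus 0 h.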

[5] = Half life in human plasma by HPLC-MS/MS analysis; type: ADME, cell-free; summary of the method: as §2
Liver [6] = assay: AUC (infinity) in Sprague-Dawley rat liver assessed as 5-FU formation at 52.17 mg/kg administered through oral gavage measured up to 24 hrs by HPLC-MS/MS analysis; type: ADME, organism-based; design: dose 52.17 mg/kg, route oral, time infinity; settings: in vivo
Summary of the method: (§3)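 Male Sprague-Dawley rats (220 ± 20 g), single gavage of 0.096 mmol/kg. FDUR was dosed in H2O; the prodrugs were dosed in 20% hydroxypropyl-β-cyclodextrin. n = 3 per time point, sampled at 0.25–24 h. Plasma (EDTA-K2, cardiac puncture) and freeze-clamped liver were homogenized in 20 mM EDTA-K2/70% MeOH. Analytes measured by HPLC-MS/MS in ESI negative mode.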

Liver [7] = assay: Drug metabolism in Sprague-Dawley rat liver S9 fraction assessed as (S)-2-((R)-(((2R,3S,5R)-5-(5-fluoro-2,4-dioxo-3,4-dihydropyrimidin-1(2H)-yl)-3-hydroxytetrahydrofuran-2-yl)methoxy)(2-methylbenzyloxy)phosphorylamino)propanoate formation at 20 ug/mL after 20 mins by HPLC-MS/MS analysis in absence of NADPH; type: ADME; settings: s9, 20 min
Summary of the method: (§4)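 Rat liver S9 (10 mg/mL) incubated with compound at 20 μg/mL. Parent, intermediate A and FdUMP followed over time by HPLC-MS/MS. Negative control run without NADPH.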

Liver [8] = assay: AUC (infinity) in Sprague-Dawley rat liver assessed as FdUMP formation at 52.17 mg/kg administered through oral gavage measured up to 24 hrs by HPLC-MS/MS analysis; type: ADME, organism-based; design: dose 52.17 mg/kg, route oral, time infinity; settings: in vivo; summary of the method: as §3
Mus musculus [9] = assay: Toxicity in KM mouse assessed as damage to kidney at 2 to 3 g/kg, administered through oral gavage after 15 days; settings: in vivo, 360 h
Liver [10] = assay: Cmax in Sprague-Dawley rat liver assessed as FdUMP formation at 52.17 mg/kg administered through oral gavage measured up to 24 hrs by HPLC-MS/MS analysis; type: ADME, organism-based; design: dose 52.17 mg/kg, route oral; settings: in vivo; summary of the method: as §3
Liver [11] = assay: Cmax in Sprague-Dawley rat liver assessed as FDUR formation at 52.17 mg/kg administered through oral gavage measured up to 24 hrs by HPLC-MS/MS analysis; type: ADME, organism-based; design: dose 52.17 mg/kg, route oral; settings: in vivo; summary of the method: as §3
Liver [12] = assay: Drug metabolism in Sprague-Dawley rat liver S9 fraction assessed as FdUMP formation at 20 ug/mL after 20 mins by HPLC-MS/MS analysis in absence of NADPH; type: ADME; settings: s9, 20 min; summary of the method: as §4
Liver [13] = assay: Drug metabolism in Sprague-Dawley rat liver assessed as o-methylhippuric acid formation; type: ADME, tissue-based
Mus musculus [14] = assay: Toxicity in KM mouse assessed as weight loss at 2 to 3 mg/kg, administered through oral gavage after 1 to 5 days; type: organism-based; settings: in vivo, in the assay text read “2 to 3 g/kg” for “2 to 3 mg/kg”
Summary of the method: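 Female KM mice (20 2 g), fasted overnight, 5 per group. Single oral gavage at 2 or 3 g/kg in 57% hydroxypropyl-β-cyclodextrin. Watched continuously for 4 h, intermittently to 24 h, then occasionally to day 15 for weight, appetite and behaviour. Mean body weight change tracked days 1–15. Organs examined macroscopically at sacrifice on day 15.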

H22 [15] = assay: Antitumor activity against mouse H22 cells implanted in KM mouse assessed as tumor growth inhibition at 260 mg/kg administered daily through oral gavage after 8 days; type: functional; settings: 192 h; summary of the method: as §1
Mus musculus [16] = assay: Toxicity in KM mouse assessed as damage to lung at 2 to 3 g/kg, administered through oral gavage after 15 days; settings: in vivo, 360 h
Mus musculus [17] = assay: Toxicity in KM mouse implanted with mouse H22 cells assessed as body weight level at 130 mg/kg administered daily through oral gavage after 8 days (reference value: 21.7 to 22.3 g); type: organism-based; settings: in vivo, 192 h
Liver [18] = assay: AUC (infinity) in Sprague-Dawley rat liver assessed as FDUR formation at 52.17 mg/kg administered through oral gavage measured up to 24 hrs by HPLC-MS/MS analysis; type: ADME, organism-based; design: dose 52.17 mg/kg, route oral, time infinity; settings: in vivo; summary of the method: as §3
[19] = Cytotoxicity against human LO2 cells assessed as reduction in cell viability after 72 hrs by MTT assay; type: cell-based; settings: L02, 72 h
Summary of the method: (§5)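 Cells in RPMI-1640 with 10% FBS, seeded at 4 × 10³ per well and attached for 24 h. Compound (DMSO ≤0.5% final) added for 72 h at 37 °C, 5% CO2. Viability read by MTT. IC50 set against 0.5% DMSO-treated cells taken as 100% viable. Mean of two independent experiments, each run in triplicate.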

H22 [20] = assay: Antitumor activity against mouse H22 cells implanted in KM mouse assessed as tumor growth inhibition at 65 mg/kg administered daily through oral gavage after 8 days; type: functional; settings: 192 h; summary of the method: as §1
Mus musculus [21] = assay: Toxicity in KM mouse assessed as damage to liver at 2 to 3 g/kg, administered through oral gavage after 15 days; settings: in vivo, 360 h
Liver [22] = assay: Cmax in Sprague-Dawley rat liver assessed as (S)-2-((R)-(((2R,3S,5R)-5-(5-fluoro-2,4-dioxo-3,4-dihydropyrimidin-1(2H)-yl)-3-hydroxytetrahydrofuran-2-yl)methoxy)(2-methylbenzyloxy)phosphorylamino)propanoate formation at 52.17 mg/kg administered through oral gavage measured up to 24 hrs by HPLC-MS/MS analysis; type: ADME, organism-based; design: dose 52.17 mg/kg, route oral; settings: in vivo; summary of the method: as §3
Mus musculus [23] = assay: Toxicity in KM mouse implanted with mouse H22 cells assessed as body weight level at 260 mg/kg administered daily through oral gavage after 8 days (reference value: 21.7 to 22.3 g); type: organism-based; settings: in vivo, 192 h
[24] = Cytotoxicity against human SMMC7721 cells assessed as reduction in cell viability after 72 hrs by MTT assay; type: functional, cell-based; settings: SMMC-7721, 72 h; summary of the method: as §5
Plasma [25] = assay: Drug metabolism in Sprague-Dawley rat plasma assessed as o-methylhippuric acid formation; type: ADME, cell-free
Liver [26] = assay: AUC (infinity) in Sprague-Dawley rat liver assessed as (S)-2-((R)-(((2R,3S,5R)-5-(5-fluoro-2,4-dioxo-3,4-dihydropyrimidin-1(2H)-yl)-3-hydroxytetrahydrofuran-2-yl)methoxy)(2-methylbenzyloxy)phosphorylamino)propanoate formation at 52.17 mg/kg administered through oral gavage measured up to 24 hrs by HPLC-MS/MS analysis; type: ADME, organism-based; design: dose 52.17 mg/kg, route oral, time infinity; settings: in vivo; summary of the method: as §3
Plasma [27] = assay: Cmax in Sprague-Dawley rat plasma assessed as (S)-2-((R)-(((2R,3S,5R)-5-(5-fluoro-2,4-dioxo-3,4-dihydropyrimidin-1(2H)-yl)-3-hydroxytetrahydrofuran-2-yl)methoxy)(2-methylbenzyloxy)phosphorylamino) propanoate formation at 52.17 mg/kg administered through oral gavage measured up to 24 hrs by HPLC-MS/MS analysis; type: ADME, organism-based; design: dose 52.17 mg/kg, route oral; settings: in vivo; summary of the method: as §3

Cc1ccccc1CO[P@](=O)(N[C@@H](C)C(=O)OC(C)C)OC[C@H]1O[C@@H](n2cc(F)c(=O)[nH]c2=O)C[C@@H]1O
Ratio AUC [1]: 59.3
Activity (Mus musculus [2]): Non-toxic
inhibition in vivo at 130 mg/kg (H22 [3]): 61.7%
half-life [4]: > 24 h
half-life [5]: > 24 h
AUC (Liver [6]): 257 ng·h/g
Drug metabolism (Liver [7]): metabolite_detected
AUC (Liver [8]): 543 ng·h/g
Activity (Mus musculus [9]): Non-toxic
Cmax (Liver [10]): 340 ng/g
Cmax (Liver [11]): 747 ng/g
Drug metabolism (Liver [12]): metabolite_notdetected
Drug metabolism (Liver [13]): metabolite_detected
Activity (Mus musculus [14]): Non-toxic
inhibition in vivo at 260 mg/kg (H22 [15]): 72.5%
Activity (Mus musculus [16]): Non-toxic
Activity (Mus musculus [17]): 23.8 g
AUC (Liver [18]): 1541 ng·h/g
IC50 [19]: 412 µM
inhibition in vivo at 65 mg/kg (H22 [20]): 44.2%
Activity (Mus musculus [21]): Non-toxic
Cmax (Liver [22]): 3673 ng/g
Activity (Mus musculus [23]): 22.3 g
IC50 [24]: 250 µM
Drug metabolism (Plasma [25]): metabolite_detected
AUC (Liver [26]): 5509 ng·h/g
Cmax (Plasma [27]): 234 ng/mL

From ChEMBL document CHEMBL3813647, “Discovery of an Orally Active and Liver-Targeted Prodrug of 5-Fluoro-2'-Deoxyuridine for the Treatment of Hepatocellular Carcinoma” (J Med Chem, 2016)
